In ChEMBL document CHEMBL3860048 (J Med Chem, 2016):
Active and inactive are the calls of the source. The calls are words filed in the database; no cut-off is given here. Where a SMILES comes first, the peptide text is derived from it. [ ]: non-standard residue; d: D form. Phe(3-F) = N[C@@H](Cc1cccc(F)c1)C(=O)O; Arg(Me) = CNC(=N)NCCC[C@H](N)C(=O)O; Hyp = O=C(O)[C@@H]1C[C@@H](O)CN1; Aze = O=C(O)[C@@H]1CCN1; Aib = CC(C)(N)C(=O)O; azaGly = NNC(=O)O

Columns and labels:
[1] = Inhibition of testosterone levels in sc dosed Crl:CD(SD) rat plasma assessed as compound dosing causing plasma testosterone level <0.04 ng/ml in all tested animals administered as continuous dosing through alzet osmotic pump for 1 to 4 weeks by radio-immunoassay; assay type: functional
Rattus norvegicus [2] = test: Inhibition of testosterone levels in Crl:CD(SD) rat plasma assessed as plasma testosterone level <0.04 ng/ml at 30 pmol/hr, sc administered as continuous dosing through alzet osmotic pump for 1 week by radio-immunoassay; assay type: functional, organism-based
In short: (§1)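 Peptide dissolved in 50% DMSO at 3, 10, 30 or 100 µM, loaded into ALZET osmotic pumps for 3 to 100 pmol/h. Pumps implanted sc in 5 Crl:CD(SD) male rats. Plasma testosterone measured by RIA after 1 or 4 weeks. Values below the 0.04 ng/mL detection limit were treated as 0.04. Count of rats below the limit.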

[3] = Solubility of the compound in water at 20 mg/ml; assay type: physicochemical; details: buffer
Rattus norvegicus [4] = test: Inhibition of testosterone levels in Crl:CD(SD) rat plasma assessed as plasma testosterone level <0.04 ng/ml at 100 pmol/hr, sc administered as continuous dosing through alzet osmotic pump for 1 week by radioimmunoassay; assay type: functional, organism-based; in short: as §1
[5] = Conformational changes of the compound in distilled water assessed as decrease in beta-sheet content at 0.1 mg/ml by preliminary circular dichroism analysis; design: scale not given: the % may be the effect or the level left
Rattus norvegicus [6] = test: Inhibition of testosterone levels in CD(SD) rat assessed as plasma testosterone level <0.04 ng/ml at 0.1 nmol/hr, sc administered continuously for 6 days through alzet osmotic pump measured after 6 days by radio-immunoassay; assay type: functional, organism-based
[7] = Cmax in Sprague-Dawley rat plasma at 1 mg/kg, sc by LC/MS analysis; assay type: ADME, organism-based; design: dose 1 mg/kg, route subcutaneous
In short: (§2)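 Single subcutaneous 1 mg/kg dose to SD rats (n=3 per group). Plasma drawn at 5, 10, 15, 30 min and 1, 2, 4, 8, 24 h. Proteins removed with 0.2% formic acid/methanol (1:4, v/v) plus acetonitrile, centrifuged, supernatant diluted in 0.4% aqueous formic acid, then measured by LC/MS. Noncompartmental analysis per rat, mean ± SD.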

Rattus norvegicus [8] = test: Inhibition of testosterone levels in Crl:CD(SD) rat plasma assessed as plasma testosterone level <0.04 ng/ml at 100 pmol/hr, sc administered as continuous dosing through alzet osmotic pump for 4 weeks by radioimmunoassay; assay type: functional, organism-based; in short: as §1
KiSS-1 receptor [9] = target: KiSS-1 receptor (Rattus norvegicus, UniProt Q924U1); test: Agonist activity at rat KISS1R expressed in CHO/dhfr cells assessed as increase in intracellular Ca2+ levels measured for 180 secs by Fluo 3-AM dye based FLIPR assay; assay type: functional, cell-based
Rattus norvegicus [10] = test: Inhibition of testosterone levels in CD(SD) rat assessed as plasma testosterone level <0.04 ng/ml at 0.01 nmol/hr, sc administered continuously for 6 days through alzet osmotic pump measured after 6 days by radio-immunoassay; assay type: functional, organism-based
KiSS-1 receptor [11] = target: KiSS-1 receptor (Homo sapiens, UniProt Q969F8); test: Agonist activity at human KISS1R expressed in CHO/dhfr cells assessed as increase in intracellular Ca2+ levels measured for 180 secs by Fluo 3-AM dye based FLIPR assay; assay type: functional, cell-based
In short: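 CHO cells expressing human KISS1R; FLIPR recording of ligand-induced [Ca2+]i rise over time. Maximum response taken and expressed as percent of the response to a maximal concentration of metastin(45-54). EC50 = concentration giving half-maximal mobilization, from nonlinear regression of smoothed data. Reported as ratio to the metastin(45-54) EC50.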

[12] = Bioavailability in Sprague-Dawley rat plasma at 1 mg/kg, sc up to 24 hrs by LC/MS analysis; assay type: ADME, organism-based; in short: as §2
[13] = Tmax in Sprague-Dawley rat plasma at 1 mg/kg, sc by LC/MS analysis; assay type: ADME, organism-based; in short: as §2
[14] = Plasma concentration in Sprague-Dawley rat at 1 mg/kg, iv after 5 mins by LC/MS analysis; assay type: ADME, organism-based
In short: (§3)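 Single intravenous 1 mg/kg bolus to SD rats (n=3 per group). Blood sampled at 5, 10, 15, 30 min and 1, 2, 4, 8, 24 h. Plasma deproteinized with 0.2% formic acid/methanol (1:4, v/v) plus acetonitrile, spun 15,000 rpm for 5 min, supernatant treated with 0.4% aqueous formic acid and spun again, then quantified by LC/MS. Noncompartmental parameters per rat, reported as mean ± SD.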

[15] = MRT in Sprague-Dawley rat plasma at 1 mg/kg, iv by LC/MS analysis; assay type: ADME, organism-based; in short: as §3
[16] = Total clearance in Sprague-Dawley rat plasma at 1 mg/kg, iv up to 24 hrs by LC/MS analysis; assay type: ADME, organism-based; in short: as §3
[17] = AUC (0 to 24 hrs) in Sprague-Dawley rat plasma at 1 mg/kg, sc by LC/MS analysis; assay type: ADME, organism-based; design: dose 1 mg/kg, time < 24 hr, route subcutaneous; in short: as §2
[18] = AUC (0 to 24 hrs) in Sprague-Dawley rat plasma at 1 mg/kg, iv up to 24 hrs by LC/MS analysis; assay type: ADME, organism-based; design: dose 1 mg/kg, time < 24 hr, route intravenous; in short: as §3
Rattus norvegicus [19] = test: Inhibition of testosterone levels in Crl:CD(SD) rat plasma assessed as plasma testosterone level <0.04 ng/ml at 10 pmol/hr, sc administered as continuous dosing through alzet osmotic pump for 1 week by radio-immunoassay; assay type: functional, organism-based; in short: as §1
[20] = Volume of distribution in steady state in Sprague-Dawley rat plasma at 1 mg/kg, iv up to 24 hrs by LC/MS analysis; assay type: ADME, organism-based; details: read-out: Vdss; in short: as §3
[21] = MRT in Sprague-Dawley rat plasma at 1 mg/kg, sc by LC/MS analysis; assay type: ADME, organism-based; in short: as §2
Rattus norvegicus [22] = test: Inhibition of testosterone levels in CD(SD) rat assessed as plasma testosterone level <0.04 ng/ml at 0.03 nmol/hr, sc administered continuously for 6 days through alzet osmotic pump measured after 6 days by radio-immunoassay; assay type: functional, organism-based

Sequence of KiSS-1 receptor (Homo sapiens, UniProt Q969F8) (Q969F8 whole entry): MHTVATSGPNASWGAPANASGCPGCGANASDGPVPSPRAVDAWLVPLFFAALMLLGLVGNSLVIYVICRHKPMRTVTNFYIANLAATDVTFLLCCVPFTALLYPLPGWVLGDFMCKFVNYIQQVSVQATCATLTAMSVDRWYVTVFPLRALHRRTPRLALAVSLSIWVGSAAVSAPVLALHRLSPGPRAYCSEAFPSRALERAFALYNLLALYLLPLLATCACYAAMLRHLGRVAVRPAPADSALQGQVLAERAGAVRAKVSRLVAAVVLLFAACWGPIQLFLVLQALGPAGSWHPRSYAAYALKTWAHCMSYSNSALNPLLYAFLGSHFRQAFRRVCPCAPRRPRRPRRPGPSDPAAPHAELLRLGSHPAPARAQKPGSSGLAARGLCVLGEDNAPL
Sequence of KiSS-1 receptor (Rattus norvegicus, UniProt Q924U1) (Q924U1 whole entry): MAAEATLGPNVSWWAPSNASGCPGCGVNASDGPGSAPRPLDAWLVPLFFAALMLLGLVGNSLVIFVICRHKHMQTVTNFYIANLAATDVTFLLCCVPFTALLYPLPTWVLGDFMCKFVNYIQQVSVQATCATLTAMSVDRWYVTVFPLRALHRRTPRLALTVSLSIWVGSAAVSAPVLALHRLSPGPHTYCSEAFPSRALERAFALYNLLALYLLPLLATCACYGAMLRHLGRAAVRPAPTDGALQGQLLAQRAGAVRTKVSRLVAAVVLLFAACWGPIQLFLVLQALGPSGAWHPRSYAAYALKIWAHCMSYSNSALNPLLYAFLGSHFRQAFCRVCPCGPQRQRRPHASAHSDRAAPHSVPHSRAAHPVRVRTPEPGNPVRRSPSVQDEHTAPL

| solubility [3] | EC50 (KiSS-1 receptor [9]) [nM] | EC50 (KiSS-1 receptor [11]) [nM] | Compound | inhibition (Rattus norvegicus [10]) | also measured |
| --- | --- | --- | --- | --- | --- |
| – | 9.3 | 0.48 | CNC(=N)NCCC[C@H](NC(=O)[C@H](CC(C)C)NC(=O)NNC(=O)[C@H](Cc1ccccc1)NC(=O)[C@@H](NC(=O)[C@H](CC(N)=O)NC(=O)[C@@H]1CCCN1C(=O)[C@@H](Cc1ccc(O)cc1)NC(C)=O)[C@@H](C)O)C(=O)N[C@@H](Cc1c[nH]c2ccccc12)C(N)=O | Active | – |
| Soluble | 46 | 5.2 | CNC(=N)NCCC[C@H](NC(=O)[C@H](CC(C)C)NC(=O)NNC(=O)[C@H](Cc1ccccc1)NC(=O)[C@@H](NC(=O)[C@H](CC(N)=O)NC(=O)CNC(=O)[C@@H](Cc1ccc(O)cc1)NC(C)=O)[C@@H](C)O)C(=O)N[C@@H](Cc1c[nH]c2ccccc12)C(N)=O (Ac-[dY]GNTF[azaGly]L[Arg(Me)]W-NH2) | – | inhibition (Rattus norvegicus [22]): Active |
| Soluble | 17 | 2.4 | CNC(=N)NCCC[C@H](NC(=O)[C@H](CC(C)C)NC(=O)NNC(=O)[C@H](Cc1ccccc1)NC(=O)[C@@H](NC(=O)[C@H](CC(N)=O)NC(=O)C(C)(C)NC(=O)[C@@H](Cc1ccc(O)cc1)NC(C)=O)[C@@H](C)O)C(=O)N[C@@H](Cc1c[nH]c2ccccc12)C(N)=O (Ac-[dY][Aib]NTF[azaGly]L[Arg(Me)]W-NH2) | – | inhibition (Rattus norvegicus [22]): Active |
| – | 16 | 1.9 | CNC(=N)NCCC[C@H](NC(=O)[C@H](CC(C)C)NC(=O)NNC(=O)[C@H](Cc1ccccc1)NC(=O)[C@@H](NC(=O)[C@H](CC(N)=O)NC(=O)[C@@H]1CCN1C(=O)[C@@H](Cc1ccc(O)cc1)NC(C)=O)[C@@H](C)O)C(=O)N[C@@H](Cc1c[nH]c2ccccc12)C(N)=O (Ac-[dY][Aze]NTF[azaGly]L[Arg(Me)]W-NH2) | – | inhibition (Rattus norvegicus [22]): Active |

Further lines, the compound ahead of its results:

| Compound | solubility [3] | EC50 (KiSS-1 receptor [9]) [nM] | EC50 (KiSS-1 receptor [11]) [nM] | inhibition (Rattus norvegicus [10]) | also measured |
| --- | --- | --- | --- | --- | --- |
| CNC(=N)NCCC[C@H](NC(=O)[C@H](CC(C)C)NC(=O)NNC(=O)[C@H](Cc1ccccc1)NC(=O)[C@@H](NC(=O)[C@H](CC(N)=O)NC(=O)[C@@H](Cc1c[nH]c2ccccc12)NC(=O)[C@@H](Cc1ccc(O)cc1)NC(C)=O)[C@@H](C)O)C(=O)N[C@@H](Cc1c[nH]c2ccccc12)C(N)=O | Soluble | – | – | – | MED [1]: 100 pmol/h; inhibition (Rattus norvegicus [2]): Active; inhibition (Rattus norvegicus [4]): Active; Activity [5]: 34.8%; inhibition (Rattus norvegicus [6]): Active; Cmax [7]: 100 ng/mL; inhibition (Rattus norvegicus [8]): Active |
| CNC(=N)NCCC[C@H](NC(=O)[C@H](CC(C)C)NC(=O)NNC(=O)[C@H](Cc1ccccc1)NC(=O)[C@@H](NC(=O)[C@H](CC(N)=O)NC(=O)[C@@H](CCCCN)NC(=O)[C@@H](Cc1ccc(O)cc1)NC(C)=O)[C@@H](C)O)C(=O)N[C@@H](Cc1c[nH]c2ccccc12)C(N)=O | – | 18 | 3.6 | – | inhibition (Rattus norvegicus [6]): Active |
| CNC(=N)NCCC[C@H](NC(=O)[C@H](CC(C)C)NC(=O)NNC(=O)[C@H](Cc1ccccc1)NC(=O)[C@@H](NC(=O)[C@H](CC(N)=O)NC(=O)[C@@H](CCC(=O)O)NC(=O)[C@@H](Cc1ccc(O)cc1)NC(C)=O)[C@@H](C)O)C(=O)N[C@@H](Cc1c[nH]c2ccccc12)C(N)=O | – | 40 | 22 | – | inhibition (Rattus norvegicus [6]): Active |
| CNC(=N)NCCC[C@H](NC(=O)[C@H](CC(C)C)NC(=O)NNC(=O)[C@H](Cc1ccccc1)NC(=O)[C@@H](NC(=O)[C@H](CC(N)=O)NC(=O)[C@H](Cc1c[nH]c2ccccc12)NC(=O)[C@@H](Cc1ccc(O)cc1)NC(C)=O)[C@@H](C)O)C(=O)N[C@@H](Cc1c[nH]c2ccccc12)C(N)=O | Insoluble | 4.8 | 0.61 | Active | – |
| CNC(=N)NCCC[C@H](NC(=O)[C@H](CC(C)C)NC(=O)NNC(=O)[C@H](Cc1cccc(F)c1)NC(=O)[C@@H](NC(=O)[C@H](CC(N)=O)NC(=O)[C@H](CCC(=O)O)NC(=O)[C@@H](Cc1ccc(O)cc1)NC(C)=O)[C@@H](C)O)C(=O)N[C@@H](Cc1c[nH]c2ccccc12)C(N)=O (Ac-[dY]ENT[Phe(3-F)][azaGly]L[Arg(Me)]W-NH2) | Insoluble | 20 | 0.47 | Active | bioavailability [12]: 94.5%; Tmax [13]: 23.4 min; concentration at 5 min [14]: 2630 ng/mL; inhibition (Rattus norvegicus [2]): Active; MRT [15]: 31.8 min; clearance [16]: 12.8 mL/min/kg; AUC(0-t) at 24 h [17]: 1260 ng·h/mL; Cmax [7]: 703 ng/mL; AUC(0-t) at 24 h [18]: 1330 ng·h/mL; inhibition (Rattus norvegicus [19]): Active; Vd [20]: 0.406 L/kg; MRT [21]: 65.4 min |
| CNC(=N)NCCC[C@H](NC(=O)[C@H](CC(C)C)NC(=O)NNC(=O)[C@H](Cc1cccc(F)c1)NC(=O)[C@@H](NC(=O)[C@H](CC(N)=O)NC(=O)[C@H](CCCCN)NC(=O)[C@@H](Cc1ccc(O)cc1)NC(C)=O)[C@@H](C)O)C(=O)N[C@@H](Cc1c[nH]c2ccccc12)C(N)=O (Ac-[dY]KNT[Phe(3-F)][azaGly]L[Arg(Me)]W-NH2) | Soluble | 7.1 | 0.43 | – | – |
| CNC(=N)NCCC[C@H](NC(=O)[C@H](CC(C)C)NC(=O)NNC(=O)[C@H](Cc1cccc(F)c1)NC(=O)[C@@H](NC(=O)[C@H](CC(N)=O)NC(=O)[C@@H]1C[C@@H](O)CN1C(=O)[C@@H](Cc1ccc(O)cc1)NC(C)=O)[C@@H](C)O)C(=O)N[C@@H](Cc1c[nH]c2ccccc12)C(N)=O (Ac-[dY][Hyp]NT[Phe(3-F)][azaGly]L[Arg(Me)]W-NH2) | – | 8.5 | 0.75 | Active | – |
